Assays:
Assay type in all cases: functional
Details in all cases: for inhibition of growth at 50 µg/mL: 48 h, read-out: GI
Mycosphaerella arachidis = assay: Fungicidal activity against Mycosphaerella arachidis assessed as growth inhibition at 50 ug/ml after 2 days
Method in brief: (§1)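 Poisoned-plate mycelial growth assay. The test sample was mixed into molten potato dextrose agar in a Petri dish before it set. Fungus was inoculated and incubated at 24-26 °C. Colony spread diameter was measured after 2 days, and percent growth inhibition was calculated relative to the corresponding control plate.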

[1] = test system: Botryosphaeria berengeriana; assay: Fungicidal activity against Botryosphaeria berengeriana assessed as growth inhibition at 50 ug/ml after 2 days; method in brief: as §1
Alternaria solani = assay: Fungicidal activity against Alternaria solani assessed as growth inhibition at 50 ug/ml after 2 days; method in brief: as §1
Botrytis cinerea = assay: Fungicidal activity against Botryotinia fuckeliana assessed as growth inhibition at 50 ug/ml after 2 days; method in brief: as §1
Fusarium graminearum = assay: Fungicidal activity against Fusarium graminearum assessed as growth inhibition at 50 ug/ml after 2 days
Method in brief: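 Mycelial growth test on potato dextrose agar (9 mL) in Petri dishes, with the plate mixed thoroughly before setting. Gibberella zeae inoculated and cultured at 24-26 °C. Colony spread diameter measured after 2 days, and growth inhibition calculated relative to the corresponding control.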

tricyclohexylstannyl benzo[d][1,2,3]thiadiazole-7-carboxylate
growth inhibition (GI) (Mycosphaerella arachidis): 76.7% | growth inhibition (GI) [1]: 92.5% | growth inhibition (GI) (Alternaria solani): 50% | growth inhibition (GI) (Botrytis cinerea): 94.1% | growth inhibition (GI) (Fusarium graminearum): 50%

diethylstannanediyl dibenzo[d][1,2,3]thiadiazole-7-carboxylate
growth inhibition (GI) (Mycosphaerella arachidis): 20.5% | growth inhibition (GI) [1]: 36.7% | growth inhibition (GI) (Alternaria solani): 32.3% | growth inhibition (GI) (Botrytis cinerea): 43.2% | growth inhibition (GI) (Fusarium graminearum): 50%

dibutylstannanediyl dibenzo[d][1,2,3]thiadiazole-7-carboxylate
growth inhibition (GI) (Mycosphaerella arachidis): 23.1% | growth inhibition (GI) [1]: 27.3% | growth inhibition (GI) (Alternaria solani): 19.8% | growth inhibition (GI) (Botrytis cinerea): 29.7% | growth inhibition (GI) (Fusarium graminearum): 58.3%

triethylstannyl benzo[d][1,2,3]thiadiazole-7-carboxylate
growth inhibition (GI) (Mycosphaerella arachidis): 100% | growth inhibition (GI) [1]: 100% | growth inhibition (GI) (Alternaria solani): 100% | growth inhibition (GI) (Botrytis cinerea): 100% | growth inhibition (GI) (Fusarium graminearum): 100%

O=C(O)c1cccc2nnsc12 [1,2,3-benzothia-diazole-7-carboxylic acid]
inhibition of growth at 50 µg/mL (Mycosphaerella arachidis): 30.8% | inhibition of growth at 50 µg/mL [1]: 40.5% | inhibition of growth at 50 µg/mL (Alternaria solani): 42.4% | inhibition of growth at 50 µg/mL (Botrytis cinerea): 72.1% | inhibition of growth at 50 µg/mL (Fusarium graminearum): 60.7%

tributylstannyl benzo[d][1,2,3]thiadiazole-7-carboxylate
growth inhibition (GI) (Mycosphaerella arachidis): 97.4% | growth inhibition (GI) [1]: 97.2% | growth inhibition (GI) (Alternaria solani): 92.5% | growth inhibition (GI) (Botrytis cinerea): 98.2% | growth inhibition (GI) (Fusarium graminearum): 92.9%

triphenylstannyl benzo[d][1,2,3]thiadiazole-7-carboxylate
growth inhibition (GI) (Mycosphaerella arachidis): 71.8% | growth inhibition (GI) [1]: 97.2% | growth inhibition (GI) (Alternaria solani): 92.5% | growth inhibition (GI) (Botrytis cinerea): 91.9% | growth inhibition (GI) (Fusarium graminearum): 54.8%

CCCC1COC(Cn2cncn2)(c2ccc(Cl)cc2Cl)O1 (stereo not given) [PROPICONAZOLE]
inhibition of growth at 50 µg/mL (Mycosphaerella arachidis): 100% | inhibition of growth at 50 µg/mL [1]: 100% | inhibition of growth at 50 µg/mL (Alternaria solani): 89.2% | inhibition of growth at 50 µg/mL (Botrytis cinerea): 100% | inhibition of growth at 50 µg/mL (Fusarium graminearum): 100%

— ChEMBL document CHEMBL3045170, “Synthesis and biological activity of organotin 4-methyl-1,2,3-thiadiazole-5-carboxylates and benzo[1,2,3]thiadiazole-7-carboxylates” (J Agric Food Chem, 2010)
